Reference: ChEMBL document CHEMBL1144529, “A library of novel hydroxamic acids targeting the metallo-protease family: design, parallel synthesis and screening” (Bioorg Med Chem, 2007)
pIC50: −log10 of the molar value.

target: T1, Aminopeptidase N (Sus scrofa, UniProt P15145); assay: Inhibition of microsomal […] aminopeptidase in pig kidney
T1 sequence (P15145 whole entry): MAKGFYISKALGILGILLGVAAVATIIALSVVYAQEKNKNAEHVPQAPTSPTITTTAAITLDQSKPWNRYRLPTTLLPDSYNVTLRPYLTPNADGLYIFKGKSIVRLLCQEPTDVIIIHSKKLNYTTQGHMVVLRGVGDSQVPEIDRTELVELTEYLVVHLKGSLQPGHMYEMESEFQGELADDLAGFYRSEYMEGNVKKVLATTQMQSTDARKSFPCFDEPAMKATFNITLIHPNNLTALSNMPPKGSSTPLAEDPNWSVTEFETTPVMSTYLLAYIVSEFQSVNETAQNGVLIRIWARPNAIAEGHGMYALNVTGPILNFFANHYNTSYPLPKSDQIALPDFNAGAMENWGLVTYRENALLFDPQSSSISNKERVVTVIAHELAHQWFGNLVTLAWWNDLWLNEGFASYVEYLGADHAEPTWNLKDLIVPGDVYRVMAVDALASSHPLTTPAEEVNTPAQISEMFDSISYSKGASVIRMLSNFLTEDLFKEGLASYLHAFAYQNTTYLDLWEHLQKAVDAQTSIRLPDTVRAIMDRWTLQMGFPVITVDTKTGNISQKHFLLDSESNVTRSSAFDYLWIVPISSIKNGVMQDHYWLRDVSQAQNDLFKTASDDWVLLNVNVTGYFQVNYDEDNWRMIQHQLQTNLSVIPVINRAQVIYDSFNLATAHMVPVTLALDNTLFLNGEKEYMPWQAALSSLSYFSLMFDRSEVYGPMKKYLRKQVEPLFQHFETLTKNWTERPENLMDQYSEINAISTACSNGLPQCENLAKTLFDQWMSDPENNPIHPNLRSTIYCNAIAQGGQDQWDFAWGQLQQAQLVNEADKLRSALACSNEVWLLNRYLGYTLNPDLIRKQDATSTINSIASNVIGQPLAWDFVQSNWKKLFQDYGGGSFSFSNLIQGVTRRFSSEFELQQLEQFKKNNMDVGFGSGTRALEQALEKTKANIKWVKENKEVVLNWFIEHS
Outline: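 Porcine kidney microsomal APN, ammonium sulfate suspension diluted 600-fold in Tris-HCl (25 mM, pH 7.4). Activity compared with enzyme run without inhibitor.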

Compound | pIC50
CC(C)CC(C(=O)NO)C(=O)NCCCCc1ccccc1 (centres undefined) | 7.09
O=C(NO)C(Cc1cccc(Oc2ccccc2)c1)C(=O)NCCCCc1ccccc1 (centres undefined) | < 5.00
O=C(NO)C(Cc1ccccc1)C(=O)NCCCCc1ccccc1 (centres undefined) | < 5.00
Cn1c(CC(C(=O)NO)C(=O)NCc2ccccc2)nc2ccccc21 (centres undefined) | 6.14
CC(C)CC(C(=O)NO)C(=O)NCc1ccccc1 (centres undefined) | 6.23
CC(C)CC(C(=O)NO)C(=O)NCc1ccc(Cl)cc1 (centres undefined) | 5.60
O=C(NO)C(Cc1ccccc1)C(=O)NCc1ccccc1 (centres undefined) | < 5.00
O=C(NO)C(Cc1cccc(Oc2ccccc2)c1)C(=O)NCc1ccccc1 (centres undefined) | < 5.00
CC(C)CC(C(=O)NO)C(=O)N1CCC(Cc2ccccc2)CC1 (centres undefined) | 6.34
CC(C)CC(C(=O)NO)C(=O)NCc1ccc(F)cc1 (centres undefined) | 5.52
CC(C)CC(C(=O)NO)C(=O)NC1CCc2ccccc2C1 (centres undefined) | 5.52
CC(C)CC(C(=O)NO)C(=O)NCCCc1ccccc1 (centres undefined) | 6.28
CC(C)CC(C(=O)NO)C(=O)NCc1cccc(Oc2ccccc2)c1 (centres undefined) | 6.35
CC(C)CC(C(=O)NO)C(=O)NCCc1ccccc1 (centres undefined) | 6.01
